# Assay results as given in ChEMBL document CHEMBL1150787, “The L80I substitution in the reverse transcriptase domain of the hepatitis B virus polymerase is associated with lamivudine resistance and enhanced viral replication in vitro” (Antimicrob Agents Chemother, 2007).
# Calls of active or inactive are those of the source. The rule behind the calls is not given here.
# How the values were obtained:
# HBV genotype D [1] = test: Antiviral activity against HBV genotype D with reverse transcriptase L80I mutation in human Huh7 cells assessed as viral replication yield at 1 uM after 5 days relative to control; assay type: functional, hepatitis B virus genotype D, Huh-7
# How it was run: (§1)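 Huh7 transfectants were cultured for 5 days with or without 1 μM LMV. Intracellular core-associated HBV DNA was measured by Southern blot and densitometry. Yields were corrected for transfection efficiency by HBsAg in supernatant (IMX immunoassay) and expressed relative to the mean of uninhibited controls (1.0). Each value comes from at least three experiments.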
# HBV genotype D [2] = test: Effect on replication efficiency of HBV genotype D with reverse transcriptase L80I/M204I mutation in human Huh7 cells assessed as increase in viral replication yield at 1 uM after 5 days relative to control; assay type: functional, hepatitis B virus genotype D, Huh-7; how it was run: as §1
# HBV genotype D [3] = test: Antiviral activity against HBeAg-deficient HBV genotype D with precore G1896A mutation and reverse transcriptase L180M/M204I mutation in human Huh7 cells assessed as inhibition of viral replication after 5 days; assay type: functional, organism-based; settings: hepatitis B virus genotype D; Huh-7
# How it was run: (§2)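 Huh7 cells grown in DMEM with 10% FBS at 37°C and 5% CO₂, then transiently transfected with each HBV construct. Cultures were exposed continuously to LMV at 0, 0.001, 0.01, 0.1, 1 or 10 μM for 5 days. Intracellular core-associated HBV DNA was quantified by Southern blot, autoradiography and densitometry, normalised to untreated controls. EC50 was taken from a three-parameter logistic fit of three pooled assays.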
# HBV genotype D [4] = test: Antiviral activity against HBeAg-deficient HBV genotype D with precore G1896A mutation and reverse transcriptase L80I/M204I mutation in human Huh7 cells assessed as viral replication yield at 1 uM after 5 days relative to control; assay type: functional, hepatitis B virus genotype D, Huh-7; how it was run: as §1
# HBV genotype D [5] = test: Antiviral activity against HBV genotype D in human Huh7 cells assessed as inhibition of viral replication after 5 days; assay type: functional, organism-based; settings: Hepatitis B virus, Huh-7, 120 h
# How it was run: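 Huh7 cells (DMEM, 10% FBS, 37°C, 5% CO2) at 60–80% confluence were transiently transfected with a wild-type HBeAg-negative HBV clone or mutants. They were exposed continuously to LMV (0–10 μM) or ADV (0–10 μM). Day-5 intracellular core-associated HBV DNA was measured by Southern blot, autoradiography and densitometry, normalized to untreated controls. Three assays were pooled; EC50 came from a three-parameter logistic fit.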
# HBV genotype D [6] = test: Antiviral activity against HBeAg-deficient HBV genotype D with precore G1896A mutation and reverse transcriptase L180M/M204I mutation in human Huh7 cells assessed as viral replication yield at 1 uM after 5 days relative to control; assay type: functional, hepatitis B virus genotype D, Huh-7; how it was run: as §1
# HBV genotype D [7] = test: Antiviral activity against HBeAg-deficient HBV genotype D with precore G1896A mutation and reverse transcriptase L80I/L180M/M204I mutation in human Huh7 cells assessed as viral replication yield at 1 uM after 5 days relative to control; assay type: functional, hepatitis B virus genotype D, Huh-7; how it was run: as §1
# HBV genotype D [8] = test: Antiviral activity against HBV genotype D with reverse transcriptase L80I/M204I mutation in human Huh7 cells assessed as inhibition of viral replication after 5 days; assay type: functional, organism-based; settings: hepatitis B virus genotype D; Huh-7; how it was run: as §2
# HBV genotype D [9] = test: Antiviral activity against HBV genotype D with reverse transcriptase L80I/L180M/M204I mutation in human Huh7 cells assessed as viral replication yield at 1 uM after 5 days relative to control; assay type: functional, hepatitis B virus genotype D, Huh-7; how it was run: as §1
# HBV genotype D [10] = test: Effect on replication efficiency of HBeAg-deficient HBV genotype D with precore G1896A mutation and reverse transcriptase L80I mutation in human Huh7 cells assessed as decrease viral replication yield at 1 uM after 5 days relative to control; assay type: functional, hepatitis B virus genotype D, Huh-7; parameters: scale not given: the % may be the effect or the level left; how it was run: as §1
# HBV genotype D [11] = test: Antiviral activity against HBV genotype D with reverse transcriptase L80I/L180M/M204I mutation in human Huh7 cells assessed as inhibition of viral replication after 5 days; assay type: functional, organism-based; settings: hepatitis B virus genotype D; Huh-7; how it was run: as §2
# HBV genotype D [12] = test: Effect on replication efficiency of HBV genotype D with reverse transcriptase L80I/L180M/M204I mutation in human Huh7 cells assessed as decrease in viral replication yield at 1 uM after 5 days relative to control; assay type: functional, hepatitis B virus genotype D, Huh-7; parameters: scale not given: the % may be the effect or the level left; how it was run: as §1
# HBV genotype D [13] = test: Antiviral activity against HBeAg-deficient HBV genotype D with precore G1896A mutation and reverse transcriptase L80I/M204I mutation in human Huh7 cells assessed as inhibition of viral replication after 5 days; assay type: functional, organism-based; settings: hepatitis B virus genotype D; Huh-7; how it was run: as §2
# HBV genotype D [14] = test: Antiviral activity against HBeAg-deficient HBV genotype D with precore G1896A mutation and reverse transcriptase L80I/L180M/M204I mutation in human Huh7 cells assessed as inhibition of viral replication after 5 days; assay type: functional, organism-based; settings: hepatitis B virus genotype D; Huh-7; how it was run: as §2
# HBV genotype D [15] = test: Antiviral activity against HBV genotype D with reverse transcriptase L180M/M204I mutation in human Huh7 cells assessed as viral replication yield at 1 uM after 5 days relative to control; assay type: functional, hepatitis B virus genotype D, Huh-7; how it was run: as §1
# HBV genotype D [16] = test: Antiviral activity against HBV genotype D with reverse transcriptase L180M/M204I mutation in human Huh7 cells assessed as inhibition of viral replication after 5 days; assay type: functional, organism-based; settings: hepatitis B virus genotype D; Huh-7; how it was run: as §2
# HBV genotype D [17] = test: Antiviral activity against HBV genotype D with reverse transcriptase L80I/M204I mutation in human Huh7 cells assessed as viral replication yield at 1 uM after 5 days relative to control; assay type: functional, hepatitis B virus genotype D, Huh-7; how it was run: as §1
# HBV genotype D [18] = test: Antiviral activity against HBeAg-deficient HBV genotype D with precore G1896A mutation and reverse transcriptase L80I mutation in human Huh7 cells assessed as inhibition of viral replication after 5 days; assay type: functional, organism-based; settings: Hepatitis B virus, Huh-7, 120 h; how it was run: as §2
# HBV genotype D [19] = test: Antiviral activity against HBeAg-deficient HBV genotype D with precore G1896A mutation and reverse transcriptase M204I mutation in human Huh7 cells assessed as inhibition of viral replication after 5 days; assay type: functional, organism-based; settings: hepatitis B virus genotype D; Huh-7; how it was run: as §2
# HBV genotype D [20] = test: Antiviral activity against HBeAg-deficient HBV genotype D with precore G1896A mutation and reverse transcriptase M204I mutation in human Huh7 cells assessed as viral replication yield at 1 uM after 5 days relative to control; assay type: functional, hepatitis B virus genotype D, Huh-7; how it was run: as §1
# HBV genotype D [21] = test: Antiviral activity against HBV genotype D with reverse transcriptase M204I mutation in human Huh7 cells assessed as viral replication yield at 1 uM after 5 days relative to control; assay type: functional, hepatitis B virus genotype D, Huh-7; how it was run: as §1
# HBV genotype D [22] = test: Antiviral activity against HBV genotype D in human Huh7 cells assessed as viral replication yield at 1 uM after 5 days relative to control; assay type: functional, hepatitis B virus genotype D, Huh-7
# How it was run: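 Transiently transfected Huh7 cells were cultured for 5 days with or without 1 μM LMV. Intracellular core-associated HBV DNA was measured by Southern blot, corrected for transfection efficiency using supernatant HBsAg (IMX enzyme immunoassay), and expressed relative to the mean of the uninhibited controls (set to 1.0). Data come from at least three experiments.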
# HBV genotype D [23] = test: Antiviral activity against HBeAg-deficient HBV genotype D with precore G1896A mutation in human Huh7 cells assessed as viral replication yield at 1 uM after 5 days relative to control; assay type: functional, hepatitis B virus genotype D, Huh-7; how it was run: as §1
# HBV genotype D [24] = test: Effect on replication efficiency of HBV genotype D with reverse transcriptase L80I mutation in human Huh7 cells assessed as decrease in viral replication yield at 1 uM after 5 days relative to control; assay type: functional, hepatitis B virus genotype D, Huh-7; parameters: scale not given: the % may be the effect or the level left; how it was run: as §1
# HBV genotype D [25] = test: Antiviral activity against HBeAg-deficient HBV genotype D with precore G1896A mutation and reverse transcriptase L80I mutation in human Huh7 cells assessed as viral replication yield at 1 uM after 5 days relative to control; assay type: functional, hepatitis B virus genotype D, Huh-7; how it was run: as §1
# HBV genotype D [26] = test: Effect on replication efficiency of HBeAg-deficient HBV genotype D with precore G1896A mutation and reverse transcriptase L80I/M204I mutation in human Huh7 cells assessed as decrease in viral replication yield at 1 uM after 5 days relative to control; assay type: functional, hepatitis B virus genotype D, Huh-7; parameters: scale not given: the % may be the effect or the level left; how it was run: as §1
# HBV genotype D [27] = test: Antiviral activity against HBV genotype D with reverse transcriptase L80I mutation in human Huh7 cells assessed as inhibition of viral replication after 5 days; assay type: functional, organism-based; settings: Hepatitis B virus, Huh-7, 120 h; how it was run: as §2
# HBV genotype D [28] = test: Antiviral activity against HBV genotype D with reverse transcriptase M204I mutation in human Huh7 cells assessed as inhibition of viral replication after 5 days; assay type: functional, organism-based; settings: hepatitis B virus genotype D; Huh-7; how it was run: as §2
# HBV genotype D [29] = test: Effect on replication efficiency of HBeAg-deficient HBV genotype D with precore G1896A mutation and reverse transcriptase L80I/L180M/M204I mutation in human Huh7 cells assessed as increase in viral replication yield at 1 uM after 5 days relative to control; assay type: functional, hepatitis B virus genotype D, Huh-7; how it was run: as §1
# HBV genotype D [30] = test: Antiviral activity against HBeAg-deficient HBV genotype D with precore G1896A mutation in human Huh7 cells assessed as inhibition of viral replication after 5 days; assay type: functional, organism-based; settings: Hepatitis B virus, Huh-7, 120 h; how it was run: as §2
structure (smiles),measurement,setting,value
Nc1ccn([C@@H]2CS[C@H](CO)O2)c(=O)n1 [LAMIVUDINE],fold change (FC),HBV genotype D [1],0.06
same,Activity,HBV genotype D [2],902%
same,Activity,HBV genotype D [3],inactive
same,fold change (FC),HBV genotype D [4],0.27
same,EC50,HBV genotype D [5],410 nM
same,fold change (FC),HBV genotype D [6],0.54
same,fold change (FC),HBV genotype D [7],3.27
same,Activity,HBV genotype D [8],inactive
same,fold change (FC),HBV genotype D [9],0.34
same,Activity,HBV genotype D [10],88%
same,Activity,HBV genotype D [11],inactive
same,Activity,HBV genotype D [12],48%
same,Activity,HBV genotype D [13],inactive
same,Activity,HBV genotype D [14],inactive
same,fold change (FC),HBV genotype D [15],0.65
same,Activity,HBV genotype D [16],inactive
same,fold change (FC),HBV genotype D [17],3.76
same,EC50,HBV genotype D [18],30 nM
same,Activity,HBV genotype D [19],inactive
same,fold change (FC),HBV genotype D [20],1.4
same,fold change (FC),HBV genotype D [21],0.38
same,fold change (FC),HBV genotype D [22],0.33
same,fold change (FC),HBV genotype D [23],0.35
same,Activity,HBV genotype D [24],82%
same,fold change (FC),HBV genotype D [25],0.04
same,Activity,HBV genotype D [26],80%
same,EC50,HBV genotype D [27],30 nM
same,Activity,HBV genotype D [28],inactive
same,Activity,HBV genotype D [29],506%
same,EC50,HBV genotype D [30],460 nM
